Here are results for 70 molecules from ChEMBL document CHEMBL2176935, “Discovery and lead optimization of a novel series of CC chemokine receptor 1 (CCR1)-selective piperidine antagonists via parallel synthesis” (J Med Chem, 2012).

In the experiment the target is T1, C-C chemokine receptor type 1 (Homo sapiens, UniProt P32246).
T1 sequence (P32246 whole entry): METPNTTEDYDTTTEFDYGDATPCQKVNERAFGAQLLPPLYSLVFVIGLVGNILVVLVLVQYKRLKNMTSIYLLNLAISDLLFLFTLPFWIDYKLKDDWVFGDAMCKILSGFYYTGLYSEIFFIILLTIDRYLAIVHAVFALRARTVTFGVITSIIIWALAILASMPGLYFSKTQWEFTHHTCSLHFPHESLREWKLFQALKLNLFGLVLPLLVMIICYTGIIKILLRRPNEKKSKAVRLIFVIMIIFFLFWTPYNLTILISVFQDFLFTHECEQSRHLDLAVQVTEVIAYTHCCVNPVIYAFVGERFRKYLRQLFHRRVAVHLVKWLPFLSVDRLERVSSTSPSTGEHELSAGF
Briefly: Displacement of [125I]MIP-1alpha from CCR1 in human THP1 cells. In kind it is cell-based, THP-1. In a few lines: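 THP-1 cells, 1 × 105, mixed with WGA PS SPA beads in RPMI 1640 (no phenol red) with 50 mM HEPES, 5 mM MgCl2, 1 mM CaCl2, 0.1% BSA. Compound in 3-fold dilutions, 8 μM to 140 pM final. [125I]-MIP-1α at 0.1 nM final. Incubated 12 h at room temperature, imaged by LEADseeker. Duplicates; IC50 from four-parameter logistic fit after nonspecific correction.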
Regarding `CC(C)C(NC(=O)Oc1ccccc1)C(=O)N1CCC(c2ccc(Cl)cc2)CC1` (stereo not given), the half-inhibitory concentration (IC50) was 265 nM.

`CC(C)C(NS(=O)(=O)Cc1ccccc1)C(=O)N1CCC(c2ccc(Cl)cc2)CC1` (stereo not given) showed an IC50 of 303 nM.

For `CC(C)[C@@H](NC(=O)NCc1ccccc1)C(=O)N1CCC(c2ccc(Cl)cc2)CC1`, the IC50 turned out to be 180 nM.

As to `CCCC(NC(=O)c1ccccc1)C(=O)N1CCC(c2ccc(Cl)cc2)CC1` (racemic), the IC50 was 120 nM. Against the preceding molecule, the IC50 is about 1.5-fold lower.

`CC(C)C(NC(=O)c1ccc2ccccc2c1)C(=O)N1CCC(c2ccc(Cl)cc2)CC1` (stereo not given) gave a concentration for half-maximal inhibition (IC50) of 80 nM. This IC50 lies about 1.5-fold lower than the previous one.

Consider `CC(C)[C@@H](NC(=O)c1nc2ccccc2s1)C(=O)N1CCC(c2ccc(Cl)cc2)CC1`, for which the IC50 is 18 nM.

`CCCC(NC(=O)c1ccccc1C)C(=O)N1CCC(c2ccc(Cl)cc2)CC1` (racemic) returned a 50% inhibitory concentration (IC50) of 152 nM.

For the molecule `Cc1ccc(CCC(=O)N[C@@H](C(=O)N2CCC(c3ccc(Cl)cc3)CC2)C(C)C)cc1`, the concentration for half-maximal inhibition (IC50) is 105 nM.

`CC[C@@H](C)[C@@H](NC(=O)CC(C)C)C(=O)N1CCC(c2ccc(Cl)cc2)CC1` registered an IC50 of 34 nM. Compared with the last molecule, the IC50 is about 3.1-fold lower.

Consider `CC(C)C(NC(=O)c1ccccc1)C(=O)N1CCN(c2ccc(Cl)c(Cl)c2)CC1` (stereo not given), for which the concentration for half-maximal inhibition (IC50) was 375 nM.

As for `CC(C)CCC(=O)N[C@@H](C(=O)N1CCC(c2ccc(Cl)cc2)CC1)C(C)C`, the IC50 was 26 nM.

Regarding `CC(C)C(NC(=O)c1ccccc1)C(=O)N1CCC(O)(c2ccc(Cl)cc2)CC1` (stereo not given), the IC50 was found to be 180 nM.

Turning to `CC(C)CC(=O)N[C@@H](C(=O)N1CCC(c2ccc(Cl)cc2)CC1)C(C)C`, the IC50 turned out to be 32 nM. This IC50 lies about 5.6-fold lower than the previous one.

With `CC[C@@H](C)[C@@H](NC(=O)c1ccccc1)C(=O)N1CCC(c2ccc(Cl)cc2)CC1`, the half-inhibitory concentration (IC50) came out at 45 nM.

With `C/C=C(/NC(=O)c1ccccc1)C(=O)N1CCC(O)(c2ccc(Cl)cc2)CC1`, the half-inhibitory concentration (IC50) was 370 nM.

Take `CC(C)[C@@H](NC(=O)Cc1cccc(Cl)c1)C(=O)N1CCC(c2ccc(Cl)cc2)CC1`: the IC50 is 45 nM.

Take `CC(C)[C@@H](NC(=O)CCc1ccc(F)cc1)C(=O)N1CCC(c2ccc(Cl)cc2)CC1`: the half-inhibitory concentration (IC50) was 70 nM.

On to `CC(C)[C@@H](NC(=O)C1CCCC1)C(=O)N1CCC(c2ccc(Cl)cc2)CC1`, for which the 50% inhibitory concentration (IC50) came to 70 nM.

Consider `CC(C)[C@H](NC(=O)c1ccccc1)C(=O)N1CCC(c2ccc(Cl)cc2)CC1`, for which the IC50 was 14900 nM.

Take `Cc1ccc(CC(=O)N[C@@H](C(=O)N2CCC(c3ccc(Cl)cc3)CC2)C(C)C)cc1`: the half-inhibitory concentration (IC50) stood at 140 nM.

In the case of `Cc1cccc(CCC(=O)N[C@@H](C(=O)N2CCC(c3ccc(Cl)cc3)CC2)C(C)C)c1`, the 50% inhibitory concentration (IC50) was 22 nM.

Molecule `CC(C)[C@@H](NC(=O)c1ccc(F)c(F)c1)C(=O)N1CCC(c2ccc(Cl)cc2)CC1` showed an IC50 of 14 nM. This IC50 is about 1.6-fold lower than that of the molecule before.

For the molecule `CC(C)C(NC(=O)c1ccccc1)C(=O)N1CC=C(c2ccc(Cl)cc2)CC1` (stereo not given), the 50% inhibitory concentration (IC50) stood at 185 nM.

For the molecule `Cc1ccccc1C(=O)NC(C(=O)N1CCC(c2ccc(Cl)cc2)CC1)C(C)C` (stereo not given), the IC50 stood at 36 nM.

For the molecule `CC(C)C(NC(=O)c1ccccc1)C(=O)N1CCC(O)(c2ccc(Br)cc2)CC1` (stereo not given), the IC50 amounted to 172 nM.

The molecule `CC(C)C(NC(=O)c1ccccc1)C(=O)N1CCC(O)(c2ccc(F)cc2)CC1` (stereo not given) displayed an IC50 of 933 nM.

The molecule `CC(C)C(NC(=O)OCc1ccccc1)C(=O)N1CCC(c2ccc(Cl)cc2)CC1` (stereo not given) yielded an IC50 of 1080 nM. The IC50 values of the last two molecules are within 1.5-fold of each other.

`CC(C)C(NC(=O)c1ccccc1)C(=O)N1CCC(c2ccc(F)cc2)CC1` (stereo not given) showed an IC50 of 423 nM.

With `Cc1cccc(C)c1C(=O)N[C@@H](C(=O)N1CCC(c2ccc(Cl)cc2)CC1)C(C)C`, the IC50 was 177 nM.

In the case of `CC(C)[C@@H](NC(=O)c1cccc(F)c1)C(=O)N1CCC(c2ccc(Cl)cc2)CC1`, the IC50 was 24 nM.

In the case of `CC(C)[C@@H](NC(=O)Nc1ccccc1)C(=O)N1CCC(c2ccc(Cl)cc2)CC1`, the IC50 came out at 616 nM.

`CC[C@@H](NC(=O)c1ccccc1)C(=O)N1CCC(c2ccc(Cl)cc2)CC1` gave an IC50 of 121 nM.

The molecule `CC(C)CC(NC(=O)c1ccccc1)C(=O)N1CCC(O)(c2ccc(Cl)cc2)CC1` (stereo not given) yielded an IC50 of 324 nM. This IC50 is about 2.7-fold higher than that of the molecule before.

As to `CC(C)CC(NC(=O)c1ccccc1)C(=O)N1CCC(c2ccc(Cl)cc2)CC1` (stereo not given), the IC50 came to 130 nM.

`CCCC(NC(=O)c1ccccc1)C(=O)N1CCC(O)(c2ccc(Cl)cc2)CC1` (stereo not given): the concentration for half-maximal inhibition (IC50) was 521 nM.

`CC[C@@H](C)[C@@H](NC(=O)CCc1ccccc1)C(=O)N1CCC(c2ccc(Cl)cc2)CC1` registered an IC50 of 66 nM.

Molecule `CC(C)[C@@H](NC(=O)Cc1ccc(Cl)cc1)C(=O)N1CCC(c2ccc(Cl)cc2)CC1` yielded an IC50 of 115 nM. This IC50 is about 1.7-fold higher than that of the molecule before.

In turn, `CC(C)[C@@H](NC(=O)CCc1ccccc1F)C(=O)N1CCC(c2ccc(Cl)cc2)CC1` yielded an IC50 of 18 nM.

In turn, `CC(C)[C@@H](NC(=O)CC1CCCCC1)C(=O)N1CCC(c2ccc(Cl)cc2)CC1` gave a half-maximal inhibitory concentration (IC50) of 8 nM.

`Cc1cccc(C(=O)N[C@@H](C(=O)N2CCC(c3ccc(Cl)cc3)CC2)C(C)C)c1C`: the half-maximal inhibitory concentration (IC50) turned out to be 100 nM.

`Cc1ccc(C(=O)N[C@@H](C(=O)N2CCC(c3ccc(Cl)cc3)CC2)C(C)C)cc1` returned an IC50 of 25 nM.

With `CC(C)(C)C(NC(=O)c1ccccc1)C(=O)N1CCC(c2ccc(Cl)cc2)CC1` (stereo not given), the half-maximal inhibitory concentration (IC50) came out at 259 nM. This IC50 lies about 10-fold higher than the previous one.

In the case of `CC(C)C(NC(=O)c1ccccc1)C(=O)N1CCN(c2ccc(Cl)cc2)CC1` (stereo not given), the IC50 was 525 nM.

For `Cc1ccccc1C(=O)NC(CC(C)C)C(=O)N1CCC(c2ccc(Cl)cc2)CC1` (stereo not given), the IC50 came out at 88 nM.

In turn, `CC(O)C(NC(=O)c1ccccc1)C(=O)N1CCC(O)(c2ccc(Cl)cc2)CC1` (stereo not given) registered a half-maximal inhibitory concentration (IC50) of 2830 nM.

For the molecule `CSCCC(NC(=O)c1ccccc1)C(=O)N1CCC(O)(c2ccc(Cl)cc2)CC1` (stereo not given), the IC50 worked out at 539 nM. Against the preceding molecule, the IC50 is about 5.3-fold lower.

Take `Cc1ccccc1C(=O)N[C@@H](C(=O)N1CCC(c2ccc(Cl)cc2)CC1)C(C)C`: the IC50 was 32 nM.

`CC(C)[C@@H](NC(=O)Cc1ccccc1)C(=O)N1CCC(c2ccc(Cl)cc2)CC1`: the IC50 was 30 nM.

`CC[C@@H](NC(=O)Cc1ccccc1)C(=O)N1CCC(c2ccc(Cl)cc2)CC1` displayed a concentration for half-maximal inhibition (IC50) of 50 nM.

Take `CC(C)C(=O)NC(C(=O)N1CCC(c2ccc(Cl)cc2)CC1)C(C)C` (stereo not given): the concentration for half-maximal inhibition (IC50) worked out at 388 nM.

Regarding `CC(C)C(NC(=O)OCc1ccccc1)C(=O)N1CCC(O)(c2ccc(Cl)cc2)CC1` (stereo not given), the half-inhibitory concentration (IC50) came out at 854 nM.

On to `CC(C)[C@@H](NC(=O)CC1CCCC1)C(=O)N1CCC(c2ccc(Cl)cc2)CC1`, for which the IC50 was 20 nM.

On to `CC(C)C(NC(=O)CCc1ccccc1)C(=O)N1CCC(c2ccc(Cl)cc2)CC1` (stereo not given), for which the IC50 worked out at 35 nM.

`CC(C)[C@@H](NC(=O)c1cc2ccccc2s1)C(=O)N1CCC(c2ccc(Cl)cc2)CC1` gave an IC50 of 58 nM.

Consider `CC(C)[C@@H](NC(=O)Cc1ccccc1F)C(=O)N1CCC(c2ccc(Cl)cc2)CC1`, for which the half-maximal inhibitory concentration (IC50) came to 13 nM. This IC50 lies about 4.5-fold lower than the previous one.

For the molecule `CC(C)[C@@H](NC(=O)CC1CC1)C(=O)N1CCC(c2ccc(Cl)cc2)CC1`, the half-inhibitory concentration (IC50) was determined as 46 nM.

Regarding `CC(C)C(NC(=O)Cc1ccccc1)C(=O)N1CCC(c2ccc(Cl)cc2)CC1` (stereo not given), the IC50 was 40 nM.

For the molecule `O=C(N[C@@H](C(=O)N1CCC(c2ccc(Cl)cc2)CC1)C1CCCCC1)c1ccccc1`, the IC50 amounted to 121 nM.

Take `CC(C)[C@@H](NC(=O)NCCc1ccccc1)C(=O)N1CCC(c2ccc(Cl)cc2)CC1`: the IC50 came to 543 nM.

As for `CC(C)[C@@H](NC(=O)CCCc1ccccc1)C(=O)N1CCC(c2ccc(Cl)cc2)CC1`, the IC50 amounted to 95 nM.

`CC(C)[C@@H](NC(=O)Cc1cccc(F)c1)C(=O)N1CCC(c2ccc(Cl)cc2)CC1` had a concentration for half-maximal inhibition (IC50) of 44 nM.

Take `Cc1ccccc1CCC(=O)N[C@@H](C(=O)N1CCC(c2ccc(Cl)cc2)CC1)C(C)C`: the IC50 worked out at 19 nM.

`CC(C)C(NC(=O)c1ccccc1)C(=O)N1CCC(c2ccc(Cl)cc2)CC1` (stereo not given) registered an IC50 of 55 nM.

On to `CC(C)[C@@H](NC(=O)c1ccc(F)cc1)C(=O)N1CCC(c2ccc(Cl)cc2)CC1`, for which the concentration for half-maximal inhibition (IC50) turned out to be 118 nM.

Regarding `Cc1ccccc1C(=O)NC(C(=O)N1CCC(c2ccc(Cl)cc2)CC1)C(C)(C)C` (stereo not given), the concentration for half-maximal inhibition (IC50) turned out to be 262 nM.

`CCCC(NC(=O)c1ccc2ccccc2c1)C(=O)N1CCC(c2ccc(Cl)cc2)CC1` (racemic) returned an IC50 of 191 nM. The IC50 values of the last two molecules are within 1.5-fold of each other.

The molecule `CC(C)[C@@H](NC(=O)CCc1ccccc1)C(=O)N1CCC(c2ccc(Cl)cc2)CC1` had an IC50 of 40 nM.

Consider `CC[C@@H](C)[C@@H](NC(=O)Cc1ccccc1)C(=O)N1CCC(c2ccc(Cl)cc2)CC1`, for which the IC50 was determined as 38 nM. This IC50 and that of the molecule before are within 1.5-fold of each other.

Molecule `CC[C@@H](NC(=O)CCc1ccccc1)C(=O)N1CCC(c2ccc(Cl)cc2)CC1` displayed a concentration for half-maximal inhibition (IC50) of 85 nM. Against the preceding molecule, the IC50 is about 2.2-fold higher.

For the molecule `CC[C@@H](NC(=O)CC(C)C)C(=O)N1CCC(c2ccc(Cl)cc2)CC1`, the 50% inhibitory concentration (IC50) was found to be 152 nM.
